Tested on: not listed separately; call rule not given here
Assay: Concentration that inhibits binding of [3H]ouabain against Digitalis receptor in dog heart microsomes; Not active at a concentration > 100 uM
Set-up: species or system Canis lupus familiaris, Microsome

In the case of `C[C@@H]1O[C@@H](O[C@H]2CC[C@@]3(C)[C@H](CC[C@@H]4[C@@H]3CC[C@]3(C)[C@@H]5CC[C@]43OC(=O)C5)C2)[C@H](O)[C@H](O)[C@H]1O`, the IC50 is reported as “Not Active”.

Target: Sodium/potassium-transporting ATPase subunit alpha-1 (Canis lupus familiaris, UniProt P50997)
Assay: Inhibition of [3H]ouabain binding to Digitalis receptor in dog heart microsomes
Outline: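 Radioligand competition assay in dog heart muscle microsomes (membrane preparation), measuring [³H]ouabain binding with the test steroids present. Steroids were added in ethanol.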

Compared with `COC(C[N+](=O)[O-])[C@H]1CC[C@]2(O)[C@@H]3CC[C@@H]4C[C@@H](O[C@@H]5O[C@@H](C)[C@H](O)[C@@H](O)[C@H]5O)CC[C@]4(C)[C@H]3CC[C@]12C` (some centres not stated), `C[C@@H]1O[C@@H](O[C@H]2CC[C@@]3(C)[C@H](CC[C@@H]4[C@@H]3CC[C@]3(C)[C@H](C(O)C[N+](=O)[O-])CC[C@]43O)C2)[C@H](O)[C@H](O)[C@H]1O` (some centres not stated) is 160-fold higher in IC50: 0.03 µM for the first, 4.73 µM for the second.

First: C[C@@H]1O[C@@H](O[C@H]2CC[C@@]3(C)[C@H](CC[C@@H]4[C@@H]3CC[C@]3(C)[C@@H](CCO)CC[C@]43O)C2)[C@H](O)[C@H](O)[C@H]1O
Second: CC1OC(O[C@H]2CC[C@@]3(C)[C@H](CC[C@@H]4[C@@H]3CC[C@]3(C)[C@@H](CCN)CC[C@]43O)C2)C(O)C(O)C1O (some centres not stated)
The IC50 of the first is 2.9-fold lower: 0.66 µM for the first, 1.89 µM for the second. The first is the more potent here.

Compared with `C[C@@H]1O[C@@H](O[C@H]2CC[C@@]3(C)[C@H](CC[C@@H]4[C@@H]3CC[C@]3(C)[C@@H](CCC(=O)O)CC[C@]43O)C2)[C@H](O)[C@H](O)[C@H]1O`, `C[C@@H]1O[C@@H](O[C@H]2CC[C@@]3(C)[C@H](CC[C@@H]4[C@@H]3CC[C@]3(C)[C@@H](CC[N+](=O)[O-])CC[C@]43O)C2)[C@H](O)[C@H](O)[C@H]1O` is 5.1-fold lower in IC50: 0.23 µM for the first, 0.0455 µM for the second.

`C[C@@H]1O[C@@H](O[C@H]2CC[C@@]3(C)[C@H](CC[C@@H]4[C@@H]3CC[C@]3(C)[C@@H]5CC[C@]43OC5)C2)[C@H](O)[C@H](O)[C@H]1O` and `C[C@@H]1O[C@@H](O[C@H]2CC[C@@]3(C)[C@H](CC[C@@H]4[C@@H]3CC[C@]3(C)[C@@H](C(O)CN)CC[C@]43O)C2)[C@H](O)[C@H](O)[C@H]1O` (some centres not stated) are within 1.5-fold of each other in IC50: 2.2 µM for the first, 3.22 µM for the second.

Going from `C[C@@H]1O[C@@H](O[C@H]2CC[C@@]3(C)[C@H](CC[C@@H]4[C@@H]3CC[C@]3(C)[C@@H](/C=C/[N+](=O)[O-])CC[C@]43O)C2)[C@H](O)[C@H](O)[C@H]1O` to `C[C@@H]1O[C@@H](O[C@H]2CC[C@@]3(C)[C@H](CC[C@@H]4[C@@H]3CC[C@]3(C)[C@@H](/C=C/C(=O)O)CC[C@]43O)C2)[C@H](O)[C@H](O)[C@H]1O`, the IC50 rises from 0.0083 µM to 0.013 µM (1.6-fold). The first is the more potent here.

For `C[C@H]1O[C@@H](O[C@H]2[C@@H](O)C[C@H](O[C@H]3[C@@H](O)C[C@H](O[C@H]4CC[C@@]5(C)[C@H](CC[C@@H]6[C@@H]5CC[C@]5(C)[C@@H](C7=CC(=O)OC7)CC[C@]65O)C4)O[C@@H]3C)O[C@@H]2C)C[C@H](O)[C@@H]1O` [DIGITOXIN], the IC50 was 0.008 µM.

Source: ChEMBL document CHEMBL1130024, “Synthesis and structure-activity relationships of 17beta-substituted 14beta-hydroxysteroid 3-(alpha-L-rhamnopyranoside)s: steroids that bind to the digitalis receptor” (J Med Chem, 1997)
